The record followed here is ChEMBL document CHEMBL1141897, “Pyrrolidinedione derivatives as antibacterial agents with a novel mode of action” (Bioorg Med Chem Lett, 2005).

Holding throughout (type): functional
Assay [1] deals with Staphylococcus aureus. The assay is described as follows: Minimum inhibitory concentration of the compound against Staphylococcus aureus 133 strain was determined. The essentials:
(§1)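 Whole-cell MIC panel of the Gram-positive S. aureus 133 and S. pneumoniae G9A, plus two E. coli strains: Neumann (wild type) and HN818 (efflux pump deletion strain).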

Assay [2] concerns Escherichia coli. The assay is described as follows: Minimum inhibitory concentration of the compound againstEscherichia coli Neumann strainwas determined. In outline: as §1
In assay [3] the test system is Escherichia coli. The assay is described as follows: Minimum inhibitory concentration of the compound againstEscherichia coli HN818 strain was determined. In outline:
as §1

Assay [4] has as its system Staphylococcus aureus. The assay is described as follows: Inhibitory concentration of the compound against Staphylococcus aureus was determined.
Assay [5] deals with Escherichia coli. Nature of the assay: Inhibitory concentration of the compound against Escherichia coli was determined.
The next assay concerns Streptococcus pneumoniae. The assay is described as follows: Minimum inhibitory concentration against Streptococcus pneumoniae G9A strain was determined.

Values after ≈ are worked out from the molar mass of the structure shown.

`CC(C)[C@H](NC(=O)C[C@H](NC(=O)/C=C/c1ccc(-c2ccccc2)cc1)c1ccccc1)C(=O)[C@@H]1C(=O)NC(=O)[C@H]1C`: the MIC was 2 µg/mL (≈ 3.54 µM) against Staphylococcus aureus [1], above 64 µg/mL in the assay on Escherichia coli [2], above 64 µg/mL in the assay with Escherichia coli [3] and 16 µg/mL (≈ 28.3 µM) against Streptococcus pneumoniae. Also, the results for the IC50 in the assay with Staphylococcus aureus [4] and in the assay with Escherichia coli [5] were 540 nM and 37 nM, respectively.
As to `C/C=C/C=C/C=C/C(=O)N[C@@H](CC(=O)N[C@H](C(=O)[C@@H]1C(=O)NC(=O)[C@H]1C)C(C)C)c1ccccc1`, the minimal inhibitory concentration (MIC) is 8 µg/mL (≈ 16.7 µM) against Staphylococcus aureus [1], above 64 µg/mL in the assay with Escherichia coli [2], 32 µg/mL (≈ 66.7 µM) in the assay with Escherichia coli [3] and 8 µg/mL (≈ 16.7 µM) against Streptococcus pneumoniae. The IC50 in the assay on Staphylococcus aureus [4] was 305 nM; in the assay on Escherichia coli [5], 13 nM.
Consider `CC(C)[C@H](NC(=O)C[C@H](NC(=O)/C=C/C(=O)O)c1ccccc1)C(=O)[C@@H]1C(=O)NC(=O)[C@H]1C`, for which the MIC against Staphylococcus aureus [1], against Escherichia coli [2], with Escherichia coli [3] and against Streptococcus pneumoniae was above 64 µg/mL throughout. Besides, the IC50 in the assay on Staphylococcus aureus [4] turned out to be 317 nM; with Escherichia coli [5] it was 2 nM.
Take `C/C=C/C=C/C(=O)N[C@@H](CC(=O)N[C@H](C(=O)[C@H]1CC(=O)N(C)C1=O)C(C)C)c1ccccc1`: the MIC against Staphylococcus aureus [1], against Escherichia coli [2], with Escherichia coli [3] and against Streptococcus pneumoniae was above 64 µg/mL in each case. Besides, the results for the IC50 with Staphylococcus aureus [4] and with Escherichia coli [5] were above 1000 nM and above 200 nM, respectively.
Consider `C/C=C/C=C/C(=O)N[C@@H](CC(=O)N[C@H](C(=O)[C@@H]1C(=O)N(N(C)C)C(=O)[C@H]1C)C(C)C)c1ccccc1`, for which the minimum inhibitory concentration (MIC) was 4 µg/mL (≈ 8.05 µM) in the assay with Staphylococcus aureus [1], above 64 µg/mL against Escherichia coli [2], 4 µg/mL (≈ 8.05 µM) in the assay with Escherichia coli [3] and 16 µg/mL (≈ 32.2 µM) against Streptococcus pneumoniae. Also, the values for the IC50 in the assay with Staphylococcus aureus [4] and with Escherichia coli [5] were 238 nM and 33 nM, respectively.
In the case of `C/C=C/C=C/C(=O)N[C@@H](CC(=O)N[C@H](C(=O)[C@@H]1C(=O)N(NC)C(=O)[C@H]1C)C(C)C)c1ccccc1`, the MIC in the assay with Staphylococcus aureus [1] was 4 µg/mL (≈ 8.29 µM); against Escherichia coli [2] it was above 64 µg/mL; with Escherichia coli [3], 8 µg/mL (≈ 16.6 µM); in the assay on Streptococcus pneumoniae it was 16 µg/mL (≈ 33.2 µM). Further, the IC50 in the assay on Staphylococcus aureus [4] was 105 nM; in the assay on Escherichia coli [5] it was 14 nM.
Turning to `C/C=C/C=C/C(=O)N[C@@H](CC(=O)N[C@H](C(=O)[C@@H]1C(=O)N(C)C(=O)[C@H]1CC)C(C)C)c1ccccc1`, the MIC with Staphylococcus aureus [1], against Escherichia coli [2], against Escherichia coli [3] and against Streptococcus pneumoniae was above 64 µg/mL throughout. In addition, the figures for the IC50 with Staphylococcus aureus [4] and in the assay on Escherichia coli [5] were above 1000 nM and above 200 nM, respectively.
`C/C=C/C=C/C(=O)N[C@@H](CC(=O)N[C@H](C(=O)C1CCC(=O)NC1=O)C(C)C)c1ccccc1` (stereo not given in full): the MIC against Staphylococcus aureus [1], with Escherichia coli [2], against Escherichia coli [3] and against Streptococcus pneumoniae was above 64 µg/mL each time. The values for the IC50 in the assay on Staphylococcus aureus [4] and in the assay on Escherichia coli [5] were above 1000 nM and above 300 nM, respectively.
As for `CC(C)[C@H](NC(=O)C[C@H](NC(=O)/C=C/c1ccc(Cl)c(Cl)c1)c1ccccc1)C(=O)[C@@H]1C(=O)NC(=O)[C@H]1C`, the MIC with Staphylococcus aureus [1] is 2 µg/mL (≈ 3.58 µM); against Escherichia coli [2] it was 8 µg/mL (≈ 14.3 µM); against Escherichia coli [3] it was 1 µg/mL (≈ 1.79 µM); in the assay on Streptococcus pneumoniae, 32 µg/mL (≈ 57.3 µM). In addition, the 50% inhibitory concentration (IC50) in the assay with Staphylococcus aureus [4] is 288 nM; in the assay with Escherichia coli [5], 7 nM.
`C/C=C/C=C/C(=O)N[C@@H](CC(=O)N[C@H](C(=O)[C@@H]1C(=O)NC(=O)[C@H]1C)C(C)C)c1ccccc1`: the MIC in the assay on Staphylococcus aureus [1] was 8 µg/mL (≈ 17.6 µM); against Escherichia coli [2], 32 µg/mL (≈ 70.6 µM); against Escherichia coli [3], 4 µg/mL (≈ 8.82 µM); with Streptococcus pneumoniae it was 32 µg/mL (≈ 70.6 µM). The results for the IC50 with Staphylococcus aureus [4] and in the assay with Escherichia coli [5] were 96 nM and 6 nM, respectively.
As to `CC(C)[C@H](NC(=O)C[C@H](NC(=O)/C=C/c1ccccc1)c1ccccc1)C(=O)[C@@H]1C(=O)NC(=O)[C@H]1C`, the MIC against Staphylococcus aureus [1] was determined as 8 µg/mL (≈ 16.3 µM); against Escherichia coli [2], 32 µg/mL (≈ 65.4 µM); in the assay with Escherichia coli [3], 2 µg/mL (≈ 4.09 µM); against Streptococcus pneumoniae it was 32 µg/mL (≈ 65.4 µM). In addition, the IC50 in the assay with Staphylococcus aureus [4] is 75 nM; with Escherichia coli [5] it was 9 nM.
Take `CC(C)[C@H](NC(=O)C[C@H](NC(=O)/C=C/c1c[nH]cn1)c1ccccc1)C(=O)[C@@H]1C(=O)NC(=O)[C@H]1C`: the MIC against Staphylococcus aureus [1] was above 64 µg/mL; with Escherichia coli [2] it was above 64 µg/mL; in the assay on Escherichia coli [3], 64 µg/mL (≈ 133 µM); against Streptococcus pneumoniae, above 64 µg/mL. Moreover, the IC50 is 151 nM in the assay on Staphylococcus aureus [4] and 6 nM in the assay with Escherichia coli [5].
Take `C/C=C/C=C/C(=O)N[C@@H](CC(=O)N[C@H](C(=O)[C@@H]1C(=O)N(OCC)C(=O)[C@H]1C)C(C)C)c1ccccc1`: the MIC in the assay with Staphylococcus aureus [1] was 8 µg/mL (≈ 16.1 µM); against Escherichia coli [2], above 64 µg/mL; in the assay on Escherichia coli [3], 64 µg/mL (≈ 129 µM); in the assay on Streptococcus pneumoniae, 32 µg/mL (≈ 64.3 µM). Also, the IC50 is 123 nM in the assay on Staphylococcus aureus [4] and 100 nM in the assay on Escherichia coli [5].
For `C/C=C/C=C/C(=O)N[C@@H](CC(=O)N[C@H](C(=O)[C@@H]1C(=O)NC(=O)C1(C)C)C(C)C)c1ccccc1`, the MIC against Staphylococcus aureus [1], against Escherichia coli [2], in the assay on Escherichia coli [3] and with Streptococcus pneumoniae was above 64 µg/mL throughout. Moreover, the figures for the IC50 in the assay with Staphylococcus aureus [4] and with Escherichia coli [5] were 900 nM and 54 nM, respectively.
For `C/C=C/C=C/C(=O)N[C@@H](CC(=O)N[C@H](C(=O)[C@@H]1C(=O)N(CCOC)C(=O)[C@H]1C)C(C)C)c1ccccc1`, the MIC in the assay with Staphylococcus aureus [1] was 64 µg/mL (≈ 125 µM); against Escherichia coli [2], above 64 µg/mL; in the assay on Escherichia coli [3], above 64 µg/mL; in the assay with Streptococcus pneumoniae, 64 µg/mL (≈ 125 µM). The IC50 in the assay on Staphylococcus aureus [4] worked out at 1300 nM; in the assay on Escherichia coli [5] it was 150 nM.
Consider `COc1cccc(/C=C/C(=O)N[C@@H](CC(=O)N[C@H](C(=O)[C@@H]2C(=O)NC(=O)[C@H]2C)C(C)C)c2ccccc2)c1`, for which the MIC in the assay with Staphylococcus aureus [1] worked out at 4 µg/mL (≈ 7.7 µM); against Escherichia coli [2], 32 µg/mL (≈ 61.6 µM); in the assay with Escherichia coli [3] it was 2 µg/mL (≈ 3.85 µM); against Streptococcus pneumoniae it was 16 µg/mL (≈ 30.8 µM). Further, the IC50 was determined as 43 nM in the assay with Staphylococcus aureus [4] and 4 nM in the assay with Escherichia coli [5].
Turning to `C/C=C/C=C/C(=O)N[C@@H](CC(=O)N[C@H](C(=O)C1C(=O)NC(=O)CC1C)C(C)C)c1ccccc1` (stereo not given in full), the MIC with Staphylococcus aureus [1], in the assay with Escherichia coli [2], in the assay with Escherichia coli [3] and against Streptococcus pneumoniae was above 64 µg/mL throughout. Also, the IC50 was above 1000 nM in the assay on Staphylococcus aureus [4] and above 300 nM in the assay on Escherichia coli [5].
Take `C/C=C/C=C/C(=O)N[C@@H](CC(=O)N[C@H](C(=O)[C@@H]1C(=O)N(C2CC2)C(=O)[C@H]1C)C(C)C)c1ccccc1`: the MIC against Staphylococcus aureus [1], in the assay on Escherichia coli [2], against Escherichia coli [3] and in the assay with Streptococcus pneumoniae was above 64 µg/mL throughout. The IC50 with Staphylococcus aureus [4] was found to be 2560 nM; with Escherichia coli [5] it was 60 nM.
As for `C/C=C/C=C/C(=O)N[C@@H](CC(=O)N[C@H](C(=O)[C@@H]1C(=O)N(C)C(=O)[C@H]1C)C(C)C)c1ccccc1`, the minimal inhibitory concentration (MIC) against Staphylococcus aureus [1] is 16 µg/mL (≈ 34.2 µM); with Escherichia coli [2], above 64 µg/mL; against Escherichia coli [3] it was 16 µg/mL (≈ 34.2 µM); against Streptococcus pneumoniae, above 64 µg/mL. The IC50 in the assay on Staphylococcus aureus [4] was found to be 211 nM; with Escherichia coli [5], 25 nM.
Regarding `C/C=C/C=C/C(=O)N[C@@H](CC(=O)N[C@H](C(=O)C1CC(C)C(=O)NC1=O)C(C)C)c1ccccc1` (stereo not given in full), the MIC with Staphylococcus aureus [1], against Escherichia coli [2], in the assay on Escherichia coli [3] and in the assay on Streptococcus pneumoniae was above 64 µg/mL throughout. The IC50 was above 1000 nM with Staphylococcus aureus [4] and 295 nM in the assay on Escherichia coli [5].
